Data taken from ChEMBL document CHEMBL4261600 (Eur J Med Chem, 2018).

How the values were obtained:
MV4-11 = assay: Antiproliferative activity against human MV4-11 cells after 72 hrs by Celltiter-Glo assay; assay type: functional; settings: MV4-11, 72 h
How it was run: (§1)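 Cells seeded at 3000/well in 96-well plates, exposed to serially diluted compound for 72 h at 37 °C, 5% CO2. Viability read by CellTiter-Glo luminescence and normalized to DMSO control. GI50 derived from curve fit, mean of three independent measurements. Culture media: DMEM/10% FBS for adherent lines; IMDM for MV4-11 and MEC-1/2; RPMI 1640 for suspension lines and CHL.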

[1] = Antiproliferative activity against human MEC1 cells after 72 hrs by Celltiter-Glo assay; assay type: functional; settings: MEC1, 72 h; how it was run: as §1
CDK9/Cyclin K = CDK9/Cyclin K (Homo sapiens, UniProt P50750); assay: Inhibition of CDK9/Cyclin K (unknown origin) using PDKtide as substrate incubated at 37 degreeC for 1 hr followed by incubation at room temperature for 5 mins by ADP-Glo reagent based luminescence assay; assay type: protein-complex assay
Sequence of CDK9/Cyclin K (P50750 whole entry): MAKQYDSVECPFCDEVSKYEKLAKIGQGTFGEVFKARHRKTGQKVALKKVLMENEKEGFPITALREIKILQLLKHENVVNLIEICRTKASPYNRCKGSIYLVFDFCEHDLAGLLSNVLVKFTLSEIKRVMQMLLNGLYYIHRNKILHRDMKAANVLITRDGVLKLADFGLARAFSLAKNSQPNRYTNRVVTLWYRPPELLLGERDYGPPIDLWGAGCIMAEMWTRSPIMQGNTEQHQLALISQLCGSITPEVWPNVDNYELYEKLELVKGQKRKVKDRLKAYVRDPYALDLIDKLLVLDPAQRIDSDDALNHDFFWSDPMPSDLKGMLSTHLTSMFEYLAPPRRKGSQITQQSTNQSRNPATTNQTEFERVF
Sequence of CDK9/Cyclin K (O75909 whole entry, further chain): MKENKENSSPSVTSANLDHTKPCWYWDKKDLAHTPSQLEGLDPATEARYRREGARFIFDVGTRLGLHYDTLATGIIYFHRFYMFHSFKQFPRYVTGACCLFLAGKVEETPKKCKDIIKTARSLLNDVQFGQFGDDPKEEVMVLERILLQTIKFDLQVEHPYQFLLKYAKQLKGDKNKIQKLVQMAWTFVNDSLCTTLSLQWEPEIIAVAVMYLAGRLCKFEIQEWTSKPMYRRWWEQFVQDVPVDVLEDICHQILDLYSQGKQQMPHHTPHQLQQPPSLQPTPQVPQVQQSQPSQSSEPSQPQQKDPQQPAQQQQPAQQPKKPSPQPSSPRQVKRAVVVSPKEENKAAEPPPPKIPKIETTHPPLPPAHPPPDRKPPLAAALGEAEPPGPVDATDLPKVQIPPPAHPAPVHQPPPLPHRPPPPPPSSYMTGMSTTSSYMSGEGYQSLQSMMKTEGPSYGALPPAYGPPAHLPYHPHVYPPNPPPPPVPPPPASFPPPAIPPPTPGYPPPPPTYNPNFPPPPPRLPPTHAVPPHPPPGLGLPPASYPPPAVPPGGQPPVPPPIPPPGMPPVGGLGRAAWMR

[2] = Antiproliferative activity against Chinese hamster CHL cells after 72 hrs by Celltiter-Glo assay; settings: Cricetulus griseus

SMILES | GI50 (MV4-11) [nM] | GI50 [1] [nM] | IC50 (CDK9/Cyclin K) [nM] | GI50 [2] [nM]
Clc1cnc(Nc2ccccc2)cc1-c1csc(NCC2CCOCC2)n1 | > 10000 | > 10000 | 238 | > 10000
COCCN[C@H]1CC[C@H](Nc2cc(-c3csc(SCC4CCOCC4)n3)c(Cl)cn2)CC1 | 340 | 800 | 14 | 5600
COCCN[C@H]1CC[C@H](Nc2cc(-c3csc(NCC4CCOCC4)n3)ccn2)CC1 | 910 | 2500 | 114 | 1200
CCOCCN[C@H]1CC[C@H](Nc2cc(-c3csc(NCC4CCOCC4)n3)c(Cl)cn2)CC1 | 497 | 634 | 51 | 2820
COC[C@H](C)N[C@H]1CC[C@H](Nc2cc(-c3csc(NCC4(C#N)CCOCC4)n3)c(Cl)cn2)CC1 | 121 | 537 | 10 | 1250
COCCN[C@H]1CC[C@H](Nc2cc(-c3csc(NCC4CCCC4)n3)c(Cl)cn2)CC1 | 2160 | 2940 | 80 | > 10000
COCCN[C@H]1CC[C@H](Nc2cc(-c3csc(NCC(F)(F)F)n3)c(Cl)cn2)CC1 | 752 | 1100 | 17 | 877
COCCNc1cc(-c2csc(NCC3CCOCC3)n2)c(Cl)cn1 | > 10000 | > 10000 | 1040 | > 10000
COCCCN[C@H]1CC[C@H](Nc2cc(-c3csc(NCC4CCOCC4)n3)c(Cl)cn2)CC1 | 1090 | 2610 | 12 | 2030
COCCN[C@H]1CC[C@H](Nc2cc(-c3csc(NCC4C5CC6CC(C5)CC4C6)n3)c(Cl)cn2)CC1 (some centres undefined) | 3460 | 6310 | 94 | 2040
COCCN[C@H]1CC[C@H](Nc2cc(-c3csc(NCC4CCOCC4)n3)c(C)cn2)CC1 | 1620 | 3560 | 253 | 5010
Fc1cc(-c2csc(NCC3CCOCC3)n2)c(Cl)cn1 | > 10000 | > 10000 | 557 | > 10000
N[C@H]1CC[C@H](Nc2cc(-c3csc(NCC4CCOCC4)n3)c(Cl)cn2)CC1 | 140 | 270 | 22 | 3500
COC[C@H](C)N[C@H]1CC[C@H](Nc2cc(-c3csc(NCC4CCOCC4)n3)c(Cl)cn2)CC1 | 440 | 1300 | > 10000 | 3600
COCCN[C@H]1CC[C@H](Nc2cc(-c3csc(NCc4ccccc4)n3)c(Cl)cn2)CC1 | 330 | 470 | 14 | 1000
N[C@H]1CC[C@H](CNc2cc(-c3csc(NCC4CCOCC4)n3)c(Cl)cn2)CC1 | 1900 | > 10000 | 84 | 3900
